Assay results as given in publication PMC4545405 (ACS chemical biology, 2013).
Where two headings read alike, the source gives them in different places.

Experiments:
PelD = PelD (Pseudomonas aeruginosa, UniProt A0A0H2ZD98); assay: DRaCALA / DRaCALA-HTS inhibition of 32P-cdiGMP binding to PelD; settings: for fraction bound of 32P-cdiGMP to PelD in DRaCALA-HTS: NCC1 library screen, cutoff 3 standard deviations below the average
WspR [1] = biological target: T1, WspR (Pseudomonas aeruginosa, UniProt Q9HXT9); assay: DRaCALA inhibition of 32P-cdiGMP binding to WspR
[2] = test system: PDE (RocR, PvrR, FimX) or PilZ (Alg44, PA3353) proteins; assay: DRaCALA inhibition of 32P-cdiGMP binding to PDE and PilZ proteins; parameters: species or system P. aeruginosa; settings: Eb 50 μM
Method in brief: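 Purified protein was mixed with ³²P-cdiGMP in the presence of 50 μM test compound or DMSO, then spotted on nitrocellulose. Spots were imaged by phosphorimager. Fraction bound = corrected bound-ligand intensity ÷ total spot intensity.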

WspR [3] = biological target: T1, WspR; assay: WspR DGC activity assay by TLC; format: biochemical; settings: for DGC activity of wild-type WspR (inhibition): 50 μM; for WspR activity after DTT treatment of preincubated WspR: with DTT
[4] = test system: WspR with C49A substitution; assay: DGC activity assay of C49A WspR; format: biochemical, Pseudomonas aeruginosa; settings: 50 μM
Method in brief: (§1)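 Purified WspR point mutants (C49A, C240A, or AxxA at the RxxD I-site), expressed from cloned alleles. Diguanylate cyclase activity measured by thin-layer chromatography (TLC) with test compound or cdiGMP at 50 μM, against a DMSO control. Compounds were dissolved in DMSO.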

[5] = test system: WspR with C240A substitution; assay: DGC activity assay of C240A WspR; format: biochemical, Pseudomonas aeruginosa; settings: 50 μM
Method in brief: as §1

[6] = test system: AxxA WspR (RxxD I-site abolished); assay: DGC activity assay of AxxA WspR; format: biochemical, Pseudomonas aeruginosa; settings: 50 μM
Method in brief: as §1

P. aeruginosa PA14 = assay: Growth curves; format: cell-based, Pseudomonas aeruginosa; settings: 50 μM, LB, 37 °C, 16 hours, vs DMSO
Method in brief: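 P. aeruginosa PA14 grown overnight in LB at 37 °C with shaking, then subcultured in LB with 50 μM test compound or 2% DMSO alone. Grown with shaking at 37 °C for 16 h. A600 read every 5 minutes.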

[7] = test system: P. aeruginosa PA14 overexpressing DGCs; assay: Swim motility assay of PA14 overexpressing DGCs; format: cell-based, Pseudomonas aeruginosa; settings: for change in swimming motility compared to the DMSO control: PA14 overexpressing PA0847, IPTG; for change in swimming motility compared to the DMSO control / increase in swimming diameter compared to the DMSO control: 50 μM
PA14 pMMB-WspR = assay: Crystal violet pellicle assay, DGC-dependent biofilm formation; format: cell-based, Pseudomonas aeruginosa; settings: IPTG-induced WspR, static incubation 30 °C, 16 hours
PA14 ΔretS = assay: Crystal violet pellicle assay, DGC-independent biofilm formation; format: cell-based, Pseudomonas aeruginosa
Alg44 = Alg44 (Pseudomonas aeruginosa, UniProt Q9HY69); assay: DRaCALA / DRaCALA-HTS binding of 32P-cdiGMP to Alg44; settings: for Kd: Kd of Alg44 binding to 32P-cdiGMP
[8] = PA14 overexpressing PA1107, IPTG
[9] = PA14 overexpressing PA1120, IPTG
[10] = PA14 overexpressing PA1727, IPTG

Chain of Alg44 (Q9HY69 whole entry): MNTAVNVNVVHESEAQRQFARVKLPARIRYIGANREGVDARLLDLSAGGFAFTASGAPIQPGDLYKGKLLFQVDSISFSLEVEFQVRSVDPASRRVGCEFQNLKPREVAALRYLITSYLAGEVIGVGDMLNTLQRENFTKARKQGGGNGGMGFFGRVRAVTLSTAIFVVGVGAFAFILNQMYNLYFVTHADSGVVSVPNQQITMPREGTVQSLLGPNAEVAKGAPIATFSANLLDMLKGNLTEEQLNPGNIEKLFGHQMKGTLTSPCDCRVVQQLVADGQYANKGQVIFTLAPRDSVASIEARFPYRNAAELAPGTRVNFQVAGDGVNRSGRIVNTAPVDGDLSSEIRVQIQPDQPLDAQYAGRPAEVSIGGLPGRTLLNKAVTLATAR

| Structure (SMILES) | fraction bound of 32P-cdiGMP to PelD in DRaCALA-HTS (PelD) | reduction of 32P-cdiGMP binding to PDE or PilZ proteins [2] | DGC activity of wild-type WspR (inhibition) (WspR [3]) | WspR activity after DTT treatment of preincubated WspR (WspR [3]) | DGC activity of C49A WspR (inhibition) [4] | DGC activity of C240A WspR (inhibition) [5] | DGC activity of AxxA WspR (inhibition) [6] | growth of P. aeruginosa PA14 (P. aeruginosa PA14) | change in swimming motility compared to the DMSO control [7] | increase in swimming diameter compared to the DMSO control [7, 8] [fold] | increase in swimming diameter compared to the DMSO control [7, 9] [fold] | increase in swimming diameter compared to the DMSO control [7, 10] [fold] | increase in swimming diameter compared to the DMSO control ([7]; PA14 overexpressing WspR, IPTG) [fold] | reduction of biofilm formation compared to the DMSO control (PA14 pMMB-WspR) | DGC-independent biofilm formation (PA14 ΔretS) | other results |
| --- | --- | --- | --- | --- | --- | --- | --- | --- | --- | --- | --- | --- | --- | --- | --- | --- |
| O=c1c2ccccc2[se]n1-c1ccccc1 [Eb, ebselen] | below the positive cutoff of 3 standard deviations below the average | ≤ 25% | inhibited | returned WspR activity to the level of the DMSO control | still susceptible to inhibition | completely refractory | no longer inhibited | No difference in growth | no change in swimming motility | 3.4 | 2.5 | 1.1 | 2 | ~ 40% | Neither Eb nor EbO reduced biofilm formation | IC50 (PelD): 5 ± 2 µM; inhibition at 50 µM (PelD; read-out: reduction of cdiGMP binding to PelD): 80%; IC50 (WspR [1]): 13.6 ± 0.5 µM; inhibition at 50 µM (WspR [1]; read-out: reduction of cdiGMP binding to WspR): 90%; inhibition at 50 µM (WspR [3]; read-out: reduction of WspR activity (velocity)): 87%; WspR velocity at varying substrate and Eb concentrations (WspR [3]; varying substrate concentrations): reduced WspR velocity in a concentration dependent manner |
| O=C1c2ccccc2[Se](=O)N1c1ccccc1 (centres unmarked) [EbO, ebselen oxide] |  | did not reduce | inhibited | returned WspR activity to the level of the DMSO control | still susceptible to inhibition | completely refractory | no longer inhibited | No difference in growth | no change in swimming motility | 4 | 3.4 | 1.3 | 2.5 | ~ 40% | Neither Eb nor EbO reduced biofilm formation | reduction of cdiGMP binding to PelD (PelD; compared to the DMSO control, Eb 50 μM): ~ 60%; IC50 (PelD; read-out: IC50 for PelD (inhibition of cdiGMP binding), DRaCALA): 5 ± 2 µM; IC50 for WspR (inhibition of cdiGMP binding) (WspR [1]; DRaCALA): did not show inhibition; reduction of cdiGMP binding to WspR (WspR [1]; compared to the DMSO control, Eb 50 μM, no preincubation): ~ 30%; reduction of 32P-cdiGMP binding to WspR after preincubation (WspR [1]; preincubation of WspR for 30 minutes before addition of 32P-cdiGMP): 86%; reduction of WspR activity (velocity) (WspR [3]; 10 μM GTP, inhibitor 50 μM): 87%; reversal of cdiGMP-mediated repression of swimming, concentration dependence ([7]; PA14 overexpressing PA3702, IPTG, different concentrations): at a lower concentration |
| Nc1nc2c(ncn2[C@@H]2O[C@@H]3COP(=O)(O)O[C@H]4[C@@H](O)[C@H](n5cnc6c(=O)[nH]c(N)nc65)O[C@@H]4COP(=O)(O)O[C@H]3[C@H]2O)c(=O)[nH]1 [cdiGMP, cyclic-di-GMP] | no binding was observed |  | inhibited |  | still susceptible to inhibition | inhibited | no longer inhibited |  |  |  |  |  |  |  |  | average fraction bound of 32P-cdiGMP to Alg44 with cdiGMP competitor (Alg44; 384-well plate, 25 μM unlabeled cdiGMP): 0.007±0.005; Kd (Alg44; 384 well format, HTS-DRaCALA): 0.239 ± 0.007 µM; Kd (Alg44; fraction bound in individual reaction mixtures): 0.38 ± 0.02 µM |
